Compounds with a hit are over-represented: about 2.6% of the library has one in this group of screens.
IMP-1 inhibitor = blocks Pseudomonas aeruginosa IMP-1 metallo-beta-lactamase. purified IMP-1, nitrocefin hydrolysis, epi-absorbance fluorescence. inhibition, % at 5.6 µM. 290,000 tested, 0.45% active;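 active means inhibition above the mean plus 3 SD of all compounds in the same screening run, cut at about 4.5% in these data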;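 further: 0% = IMP-1 with DMSO and 100% = DMSO wells lacking enzyme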
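system = purified recombinant IMP-1 beta-lactamase | amount = 0.2 nM IMP-1, as dispensed | medium = HEPES buffer pH 7.1 with ZnSO4 and Brij 35 | times = 25 °C, 15 min preincubation, 25 min reaction | detection = plate fluorescence quenching by hydrolysis product, ex 480/em 530 nm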
VIM-2 inh = inhibitors of Pseudomonas aeruginosa VIM-2 metallo-beta-lactamase; inhibition, % at 5.6 µM; 290,000 tested, 0.89% active; AID 1527; purified VIM-2, nitrocefin hydrolysis, epi-absorbance fluorescence;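 active means inhibition above the mean of all tested compounds plus 3 SD, cutoff set per screening run, cut at about 7.5% in these data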;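 further: red hydrolysis product quenches plate fluorescence so inhibitors raise well fluorescence; 0% = enzyme with DMSO and 100% = DMSO without enzyme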
ASAP1 inh = ASAP1 ArfGAP inhibition | inhibition, % at 16.5 µM | Q9ULH1 | ASAP1-stimulated ARF1 GTP hydrolysis, GDP FP detection | 360,000 tested, 0.19% active; in the data active means inhibition above about 25%;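 further: 0% = vehicle with enzyme and substrate and 100% = no enzyme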
Calb FLC = C. albicans growth modulation with fluconazole. 300,000 tested, 0.57% active. C. albicans CaCi-2 + fluconazole, Alamar Blue growth, 48 h. AID 1979. growth inhibition, % (concentration not given with the values);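 active means growth inhibition above about 58% in most replicates, limit read from the data, passing the limit was not always enough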;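 further: all wells also contain fluconazole at 8 µg/ml as a sub-toxic cotreatment; 0% = median of DMSO wells and 100% = median of geldanamycin control wells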
ARFGAP1 inh = rat ARFGAP1 inhibition | Q62848 | Arfgap1-stimulated ARF1 GTP hydrolysis, GDP FP detection | inhibition, % at 16.5 µM | 360,000 tested, 0.26% active | AID 651572;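 active means inhibition above a per-plate limit, mean inhibition of low control wells plus 3 SD, cut at about 25% in these data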;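 further: 0% = DMSO wells with enzyme and 100% = wells lacking Arfgap1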
Target sequence (Q62848 1-136 limits assumed): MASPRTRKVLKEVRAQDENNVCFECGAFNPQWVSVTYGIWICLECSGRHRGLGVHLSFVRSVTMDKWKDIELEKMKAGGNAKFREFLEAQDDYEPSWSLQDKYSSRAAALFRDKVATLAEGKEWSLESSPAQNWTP
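System: truncated rat Arfgap1 GAP domain / Benchmarks: high control wells lacking Arfgap1, low control full reaction with DMSO / Times: compound-enzyme preincubation 20 min, reaction 120 min, detection 60 min, 25 °C / Repeats: one replicate per compound / Also added: human ARF1(Δ1-17)-GTP substrate / Measured by: Tracer-displacement fluorescence polarization with EDTA stop, 620/688 nm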
PHOSPHO1 block = blocks human PHOSPHO1 phosphatase activity; Q8TCT1; recombinant PHOSPHO1, absorbance phosphatase assay; inhibition, % at 13.3 µM; 290,000 tested, 1.1% active; AID 1565; in the data active means inhibition above about 60%
Target sequence (Q8TCT1 whole entry, looked up): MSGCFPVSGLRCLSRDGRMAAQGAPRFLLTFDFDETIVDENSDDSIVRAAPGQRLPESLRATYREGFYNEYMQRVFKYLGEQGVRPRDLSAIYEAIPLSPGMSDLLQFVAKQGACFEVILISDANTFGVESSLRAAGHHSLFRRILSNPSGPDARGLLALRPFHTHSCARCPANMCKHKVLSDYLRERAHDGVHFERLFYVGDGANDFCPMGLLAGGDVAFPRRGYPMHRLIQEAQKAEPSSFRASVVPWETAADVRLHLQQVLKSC
Active calls of the source: *; . = no result given.

SMILES | IMP-1 inhibitor | VIM-2 inh | ASAP1 inh | Calb FLC | ARFGAP1 inh | PHOSPHO1 block
COc1ccc(/C=C2\SC(=S)N(NC(=O)c3csc4c3CCCC4)C2=O)cc1 | -1 | -4 | -6 | 1 | 10 | 72*
COCc1[nH]nc2c1C(c1cccc(C(F)(F)F)c1)N(c1ccccc1)C2=O (stereo unspecified) | . | . | -12 | . | 0 | .
CN1/C(=C\C(=O)C[n+]2ccc(C(=O)c3ccccc3)cc2)C(C)(C)c2ccccc21 | -2 | 3 | 0 | 98* | -1 | -9
c1ccc(Cc2nnc3sc(-c4ccco4)nn23)cc1 | -4 | -2 | 2 | -2 | -5 | 96*
O=C(Nc1ncc(Cc2cccc([N+](=O)[O-])c2)s1)c1ccco1 | -1 | 0 | 2 | -4 | 19 | 60*
Cc1cccc(NNC(=O)C(=O)NNc2cccc(C)c2)c1 | -1 | -1 | -2 | 100* | 10 | 47
COc1ccccc1-c1ccc(OCCCN2CCC(C(O)(c3ccccc3)c3ccccc3)CC2)cc1 | . | . | 11 | . | 14 | .
CCc1cc2c(nc1CC)CCCN2S(=O)(=O)c1c(C)noc1C | . | . | -14 | . | -2 | .
Cc1cc2c(nc1C)CCCN2Cc1ccc(Br)cc1 | . | . | -1 | . | -1 | .
CCN(CC)CC(=O)Nc1cc(N(C)C)nc2ccccc12 | -2 | -1 | 3 | -8 | -8 | 16
CC1CCCN(C(=O)Nc2ccc([N+](=O)[O-])cc2)C1 (stereo unspecified) | . | . | 12 | . | 2 | .
O=C(N[C@H](Cc1ccccc1)C(=O)NCCN1CCOCC1)[C@H]1O[C@@H](n2ccc(=O)[nH]c2=O)[C@H](O)[C@@H]1O | . | . | -8 | . | -4 | .
Cc1nc2ccc(C(=O)N(C)Cc3ccccc3)cn2c1N(C)C(=O)CCc1ccccc1 | . | . | 4 | . | 0 | .
N#CC1=C2SCN(c3ccccc3)CN2C(=O)CC1c1ccccc1Cl (stereo unspecified) | -2 | 0 | 9 | -3 | -7 | 86*
OCCNc1ncnc2c1ncn2[C@H]1CN(C2CCCC2)C[C@@H](CO)O1 | . | . | 8 | . | -3 | .
Cc1cc(C)c(NC(=O)CSc2nnc(SCC(=O)Nc3c(C)cc(C)cc3C)n2N)c(C)c1 | 7.2* | -4 | -1 | 4 | -19 | -21
Cc1c(C)c2ccc(OCC(=O)NCCN3CCOCC3)c(C)c2oc1=O | 0 | 11* | -4 | 6 | 0 | 36
COc1ccc(NC(=O)C2CC(=O)n3ncnc3N2)cc1 (stereo unspecified) | -2 | -1 | 4 | -9 | 17 | 4
Cc1nc2ccccc2c2oc(C(=O)NCCN3CCCCC3C)cc12 (stereo unspecified) | -3 | 11* | -2 | 4 | 1 | -12
NC(=O)C1(N2CCCCC2)CCN(c2ccc3nnc(-c4ccccc4)n3n2)CC1 | -2 | 5 | 6 | -4 | 0 | 7
Cc1cc(C(=O)CSc2nnc(-c3cccs3)n2Cc2ccccc2)c(C)n1C | -4 | 0 | 6 | -17 | 9 | 90*
Cc1cc(C)cc(-c2nnc(SCC(=O)c3ccc4c(c3)OCCO4)o2)c1 | 0 | -3 | 3 | 6 | 6 | -6
COc1cccc(C(=O)Nc2nnc(CCS(=O)(=O)c3ccc(C)cc3)s2)c1 | 0 | 7.9* | 3 | 1 | 6 | 9
CCCCC(=O)NNC(=S)NC(=O)c1ccc(C)cc1 | -2 | 0 | 9 | 101* | 3 | 28
Cc1ccccc1Nc1nnc(SCc2cc([N+](=O)[O-])cc3c2OCOC3)s1 | -7 | 1 | . | 45 | . | 90*
SMILES | IMP-1 inhibitor | VIM-2 inh | ASAP1 inh | Calb FLC | ARFGAP1 inh | PHOSPHO1 block
CCOC(=O)C1CCN(C(c2cc3ccc(C)c(C)c3[nH]c2=O)c2nnnn2C2CCCCC2)CC1 (stereo unspecified) | 1 | 1 | 7 | 5 | 3 | 86*
COCCN=C1Sc2nc3ccc(C)cc3cc2CN1Cc1ccco1 | -4 | -3 | -8 | -2 | -11 | 97*
COC(=O)c1ccc(NC(=S)Nc2ccccc2)cc1 | -1 | -3 | -3 | 16 | -5 | 17
COc1ccc(-c2ccc3nnc(SCC(N)=O)n3n2)cc1 | -3 | 0 | -11 | -4 | -14 | -5
CCC1CCCCN1CCCNC(=O)c1c(O)nc2c(C)cccn2c1=O (stereo unspecified) | -1 | 9.6* | 7 | 10 | -5 | 18
COC(=O)C[C@H]1CC[C@H](NC(=O)Nc2ccccc2F)[C@@H](CO)O1 | . | . | 1 | . | 8 | .
Cc1ccnc(NC(c2cccnc2)c2ccc3cccnc3c2O)c1 (stereo unspecified) | -2 | -4 | -1 | 90* | -7 | -122
COc1ccc(N/N=C(\C#N)C(N)=O)cc1 | -3 | -2 | 5 | -1 | 15 | -2
COC(=O)C1=C(C)N(C)C(=NCc2cccc(C(F)(F)F)c2)NC1c1ccccc1C(F)(F)F (stereo unspecified) | . | . | 1 | . | 1 | .
CCn1c(SCc2cccc(C)c2)nnc1-c1ccc(C)cc1 | -3 | -2 | 7 | 17 | -2 | 69*
COc1cc2c(C#N)c(N3CCN(c4ccccc4OC)CC3)nc(N)c2c(N)n1 | -4 | -1 | 2 | 1 | 7 | 22
CCOc1cc(CNc2ccc(N3CCCC3)cc2)cc(Cl)c1OC | 0 | -1 | -57 | 5 | -45 | -12
O=C(O)CCCNc1cc(N2CCN(C(=O)c3ccco3)CC2)c2noc3c2c1C(=O)c1ccccc1-3 | 8.2* | 4 | 13 | 7 | 14 | -4
Cc1ccc(CSc2ncnc3c2cnn3Cc2ccccc2)cc1 | 6.7* | 0 | 1 | -2 | -3 | 5
COCCNC(=S)N(C)[C@H]1C[C@H]2c3[nH]c4c(-c5ccc6c(c5)OCO6)cccc4c3CCN2C(=O)[C@H]1[C@H](C)O | . | . | 17 | . | -4 | .
CCOc1ccc2[nH]c(C)c(CN3CCN(C)CC3)c(=O)c2c1 | -1 | -3 | -7 | -1 | -5 | 10
C[N+](C)(C)CCCCCCC(=O)/C=N/O | -2 | -2 | -1 | -4 | 3 | 2
CC(C)C[C@@H]1COc2cccc(N3CCCCC3)c2S(=O)(=O)N1 | . | . | -7 | . | -4 | .
Cc1ccccc1OCc1nc2ccc(S(=O)(=O)N3CCOCC3)cc2[nH]1 | -3 | -3 | 1 | 7 | -11 | 98*
CCCCNC(=O)Nc1nc(SCC(=O)OCC)n[nH]1 | -2 | -2 | -11 | -10 | 10 | 30
Cn1c(C(=O)NC2CC2)cc2c(=O)n(C)c3ccccc3c21 | 0 | 17* | -5 | 7 | 4 | -2
O=C(CSc1nnc(CNc2ccc(F)cc2)n1Cc1ccco1)N1CCOCC1 | -1 | -1 | -14 | -8 | 7 | 88*
Cc1cccc(C)c1NC(=O)C1C(c2ccccc2)=Nc2ccccc2N1C(=O)c1cnccn1 (stereo unspecified) | . | . | -4 | . | 4 | .
COc1ccc(C(=O)c2sc3nc(-c4ccccc4)ccc3c2N)cc1OC | -3 | -2 | 1 | -2 | -2 | 88*
C=CCN(C(=O)CCc1ccccc1OC)c1nc(-c2ccc(S(C)(=O)=O)cc2)cs1 | 4.6* | 1 | -8 | 0 | 12 | -18
Cc1c(C)c2c(OCC(=O)NCC(O)c3ccccc3)cc3c(c2oc1=O)CCC(C)(C)O3 (stereo unspecified) | -2 | 3 | -1 | -3 | 6 | -2

Screens from PubChem.
